Rows were chosen to be rich in hits. Some 9% of all compounds tested hit in one or more screens of this group.
M1 antagonist – antagonists of rat M1 muscarinic receptor; hit rate 3.4% among 64,000; Muscarinic acetylcholine receptor M1 (Rattus norvegicus), P08482; AID 628, 2007; CHO-M1 cells, Fluo-4 calcium, ACh EC80 antagonist mode; hits give low values; B-score at 10 µM;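 active = calcium fluorescence response, raw or row-and-column corrected B-score, differing from the plate sample mean either way at a set confidence level, mostly lower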
Target sequence (P08482 whole entry, looked up): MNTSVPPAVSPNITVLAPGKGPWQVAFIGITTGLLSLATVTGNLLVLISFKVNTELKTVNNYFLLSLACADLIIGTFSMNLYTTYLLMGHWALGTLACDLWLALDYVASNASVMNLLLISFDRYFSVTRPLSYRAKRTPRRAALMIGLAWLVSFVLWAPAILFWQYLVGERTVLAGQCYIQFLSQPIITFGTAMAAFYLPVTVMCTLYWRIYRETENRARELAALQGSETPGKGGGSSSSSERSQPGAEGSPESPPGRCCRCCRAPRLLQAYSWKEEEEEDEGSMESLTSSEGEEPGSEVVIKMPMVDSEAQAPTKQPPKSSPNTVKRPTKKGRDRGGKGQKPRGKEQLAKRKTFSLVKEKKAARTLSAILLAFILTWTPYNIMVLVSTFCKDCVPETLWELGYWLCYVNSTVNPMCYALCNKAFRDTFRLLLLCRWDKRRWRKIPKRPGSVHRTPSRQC
M1 agonist – M1 muscarinic receptor agonists, primary screen, CHO-M1 cells, Fluo-4 calcium, agonist mode | Muscarinic acetylcholine receptor M1 | Fluo-4 calcium fluorescence; hits give high values | B-score at 10 µM | hit rate 3% among 64,000;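 active = fluorescence rise, raw or as B-score row- and column-corrected plate score, outside the 99.7% band of its plate's samples, either direction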
AP complement – alternative complement pathway inhibitors, primary screen, biochemical, ELISA, human serum, orthogonally pooled compounds; LPS-coated ELISA, C3 deposition; tested in compound mixtures; inhibition, % at 5 µM; hit rate 0.08% among 62,000;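 active = inhibition above 30% in each of the two pooled mixtures holding the compound, so the lower value exceeds 30%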;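 also: 0% = serum in Mg-EGTA without compound and 100% = EDTA serum blank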
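Test system – human serum alternative complement pathway, C3 deposition on LPS-coated wells · Buffer or medium – diluted human serum in Mg2+-EGTA GVB++ · Compound dosing – 5 µM each compound, pools of ten, 50 µM per pool · Schedule – 1 h serum-compound exposure at 37 °C · Measured by – Anti-C3 ELISA, OD 450 nm · Read-out basis – percent inhibition of C3 deposition onto LPS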
mHtt clearance – clearance of mutant huntingtin inclusions, primary screen, imaging, HeLa Exon1htt(103Q)mCFP, confocal imaging; aggregate imaging; zero = plate's median compound well; inhibition, % at 1.5 µM; hit rate 0.42% among 47,000;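 active = inhibition of aggregate fluorescence above about 70%, also judged a hit by eye on the cell image, limit read from the data, passing the limit was not always enough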;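 also: cells exposed to compound for three days before fixation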
D1 allo mod – D1 CRE-luciferase signal change, two-sided – cell-based, HEK293 D1, dopamine EC30, D1 allosteric modulator project, primary screen | D(1A) dopamine receptor (Homo sapiens), P21728 | dopamine EC30 potentiation; actives deviate in either direction | B-score at 10 µM | hit rate 5.9% among 58,000 | AID 641, 2007;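 active = luminescence count or its row- and column-corrected plate score outside the 99.7% band of the plate's sample wells, on either side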
M1 antag confirm – rat M1 muscarinic receptor antagonists, confirmation, CHO cells, Fluo-4 calcium, duplicate; shares compounds with M1 antagonist; calcium response (max-min fluorescence) at 10 µM; hit rate 43% among 1,700; ACh EC80 antagonism; hits give low values;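 active = calcium response below the same-plate mean of wells given acetylcholine alone at its 80%-effect dose, minus 3 SD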;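 also: raw fluorescence intensity difference in arbitrary instrument units and not normalized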
mGluR4 antag – human mGluR4 response to M1 antagonist hits, M1 allosteric modulator project, cell-based, antagonist mode, secondary assay 1. shares compounds with M1 antagonist. CHO-mGluR4 calcium flux, Fluo-4 fluorescence, glutamate EC80; hits give low values. fluorescence response (max-min) at 10 µM. hit rate 0.9% among 1,700. AID 678, 2007;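 active = fluorescence response below the plate's average for near-maximal glutamate wells, less 3 SD of those wells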;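 also: raw unnormalized fluorescence span taken in the window right after glutamate addition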
The depositor's hits bear a star; / = no result given.

SMILES | M1 antagonist | M1 agonist | AP complement | mHtt clearance | D1 allo mod | M1 antag confirm | mGluR4 antag
Cc1nnc(NCc2ccco2)c2ccccc12 | 0.049 | 1.2 | 12 | 34 | 0.53 | / | /
COC(=O)CCC(=O)Nc1ccc(NC(=O)CCC(=O)OC)cc1 | -0.76 | -0.087 | 8 | -46 | -0.097 | / | /
CN(C)C(CNC(=O)C1CCCN(C(=O)c2ccc(Cl)cc2)C1)c1ccco1 (centres undefined) | -3.6* | -0.016 | 3 | -6 | 0.092 | 666 | 267
Cc1ccc2c(c1)NC(=O)C(CC(=O)NCCCN1CCN(c3cc(Cl)ccc3C)CC1)O2 (centres undefined) | -2.1* | -0.8 | -12 | / | -2.6* | 332* | 254
O=C(c1ccc(N2C(=O)CCC2=O)cc1)N1CCN(c2ccccc2)CC1 | -0.54 | 0.35 | 16 | -163 | -0.0064 | / | /
CCOC(=O)CSc1cccc2cccnc12 | / | / | 9 | -2 | 0.19 | / | /
S=C1NCCc2ccc(Cl)cc2C1c1ccccc1 (centres undefined) | / | / | / | 1 | / | / | /
O=C(Nc1ccc2c(c1)OCO2)C(c1ccccc1)N1CCCCC1 (centres undefined) | -3.4* | -0.63 | 24 | / | -0.74 | 501* | 205
CC1CCN(CCCn2c(=S)[nH]c3ccccc3c2=O)CC1 | -0.47 | 0.043 | -5 | 2 | -0.71 | / | /
CCOc1ccc2nc(N3CCC(C(=O)N4CCN(C5CCCCC5)CC4)CC3)sc2c1 | -2.9* | -2.2 | 1 | / | -1.3 | 378* | 243
CCOC(=O)C1=C(N)n2c(s/c(=C/c3ccco3)c2=O)=C(C(=O)OC)C1c1ccco1 (centres undefined) | 0.48 | -1.1 | -27 | -10 | 1.5 | / | /
COc1cccc(NC(=O)[C@@H]2CCCN2C(=O)C2CCN(S(=O)(=O)c3ccc(C)cc3)CC2)c1 | 0.021 | -0.17 | 7 | 22 | -0.52 | / | /
Cc1cc(C)c2c(c1)-c1c(ssc1=S)C(C)(C)N2C(=O)CSc1nncn1C | 0.087 | -0.19 | 4 | 22 | 0.25 | / | /
COc1cc2c(cc1OC)-c1cc(N3CCCc4ccccc43)nc(=O)n1CC2 | -0.089 | 0.69 | -3 | -3 | / | / | /
CN(C)CCCN1c2ccccc2Sc2ccc(C(F)(F)F)cc21 | -15* | -0.94 | -5 | / | -5.3 | 24* | 273
O=C(Cc1ccccc1)N1CCCC1c1ccccc1 (centres undefined) | 0.96 | -0.53 | 7 | -34 | -0.12 | / | /
COc1ccccc1S(=O)(=O)n1cc(Cc2ccccc2)c(N)n1 | -0.12 | 0.85 | 8 | / | 0.3 | / | /
O=c1/c(=C\c2cccn2-c2ccccc2)sc2nc3ccccc3n12 | -0.13 | 8.4 | / | / | / | / | /
CCc1cccc(NC(=O)CS(=O)Cc2nc(-c3ccc(C)cc3)oc2C)c1 (centres undefined) | 0.43 | 1.5 | 22 | 38 | 1.5 | / | /
Cn1c(=O)n(CCN2CCOCC2)c(=O)c2c1nc1n2CCN1c1ccccc1 | -0.076 | 2.1 | -17 | -53 | -2.1 | / | /
O=C(CSc1nnc(-c2ccco2)n1-c1ccccc1)N1CCOCC1 | 0.11 | -1 | 7 | / | -0.67 | / | /
O=C(CN1C(=O)c2ccccc2S1(=O)=O)c1ccccc1 | 0.39 | -0.35 | / | / | / | / | /
O=C(NCCN1CCOCC1)c1ccc2c(c1)N(Cc1ccccc1)C(=O)CS2 | -3* | -0.33 | -11 | -50 | -0.88 | 344* | 230
COc1ccccc1N1CCN(C(=O)CCCn2c(=O)[nH]c3ccsc3c2=O)CC1 | -4.2* | -1.4 | 20 | -176 | -0.46 | 617 | 222
CC(C)(C)NC(=O)Cn1ccc(=N)c2ccccc21 | -2.5* | -0.05 | 0 | 14 | -0.39 | 476 | 192
N#C/C(=C1\CCCN1)c1nc2ccccc2c(=O)[nH]1 | 0.81 | 0.53 | -3 | 28 | 0.53 | / | /
O=C(CCN1C(=O)C2C3C=CC(C3)C2C1=O)Nc1ccc(F)cc1 (centres undefined) | -1.5 | -0.043 | 15 | / | -1.2 | / | /
CCN(CC)C(=O)CSc1nnc(-c2cc3ccccc3cc2O)n1CC | -3.4* | -0.25 | 20 | -14 | -1.3 | 499 | 217
Cc1oc(-c2ccccc2F)nc1CN1CCC(C(=O)NCc2ccco2)CC1 | -3.7* | 0.47 | -1 | 33 | -0.3 | 566 | 219

Bioassay records: PubChem, several laboratories
